Assay outcomes (PubChem BioAssay)
Sampled rows, rich in hits. Any-hit rate of the full collection: about 3.2%.
JMJD2C inh = human JMJD2C demethylase inhibition; Q9H3R0; GST-JMJD2C(1-420) H3K9me3 demethylation, DELFIA europium; inhibition, % at 2.35 µM; 330,000 tested, 0.069% active; AID 2099;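 active = more than half of a compound's replicate wells show inhibition beyond 50%, single wells judged on their own value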;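 note: signal counts dimethyl H3K9 product captured on neutravidin plate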
NR2E3 ag-1 = activates human NR2E3 receptor | CHO-S Gal4-NCOR/VP16-NR2E3 two-hybrid, luciferase | inhibition of corepressor binding, % at 3.98 µM | Q9Y5X4 | AID 602229 | 360,000 tested, 0.35% active;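 active = inhibition above the mean of all tested compounds plus 3 SD, cut at about 70% in these data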;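 note: higher means lower luciferase signal from less NR2E3 corepressor binding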
DAX1 inh-1 = DAX1 (NR0B1) inhibition, primary screen; HEK293T StAR-luciferase reporter, SF-1/DAX-1 repression relief; AID 652010; inhibition, % at 6.8 µM; 370,000 tested, 1.1% active;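 active = inhibition above the mean over all tested compounds plus 3 SD, cut at about 3.6% in these data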;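 note: higher inhibition means more luminescence from relief of DAX-1 repression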
DAX1 inh-2 = inhibits human nuclear receptor DAX1. P51843. HEK293 Gal4-DAX1 luciferase reporter, luminescence. inhibition, % at 6.75 µM. 340,000 tested, 0.99% active;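 active = inhibition above the mean over all tested compounds plus 3 SD, cut at about 4.2% in these data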;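 note: inhibition shows as a rise in luminescence from relieved DAX1 repression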
Target sequence (P51843 207-470 limits assumed): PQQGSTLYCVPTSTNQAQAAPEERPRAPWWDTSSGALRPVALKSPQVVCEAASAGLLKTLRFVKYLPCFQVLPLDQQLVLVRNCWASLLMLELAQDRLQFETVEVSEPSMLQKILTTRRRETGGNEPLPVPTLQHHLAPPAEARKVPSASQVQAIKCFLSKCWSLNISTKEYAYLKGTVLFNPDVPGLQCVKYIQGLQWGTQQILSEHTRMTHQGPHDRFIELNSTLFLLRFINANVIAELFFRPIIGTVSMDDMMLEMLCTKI
NR2E3 ag-2 = agonists of human nuclear receptor NR2E3; AID 2300; Q9Y5X4; 320,000 tested, 0.12% active; inhibition of corepressor binding, % at 4.78 µM; GST-NR2E3/biotin-RetCOR TR-FRET, 1536-well;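 active = percent inhibition above the cutoff of mean plus 3 SD of all tested compounds, set per screening campaign, cut at about 20% in these data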
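system = GST-tagged NR2E3 plus biotinylated RetCOR corepressor | input = 1.35 nM GST-NR2E3 | also added = 7 nM biotin-RetCOR | schedule = 5 h incubation at 4 °C | measured by = TR-FRET with europium anti-GST and streptavidin-D2, 340 nm excitation | read-out = percent loss of FRET ratio relative to control wells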
SMARCA2 activ = SMARCA2 function activation, primary screen; MG213 cells, MMTV-luciferase reporter, dexamethasone, overnight; activation, % at 9.1 µM; 370,000 tested, 1% active; AID 652017; in the data active = activation above about 7.8%
Hits are given with their value; - = inactive; . = no result shown.

SMILES | JMJD2C inh | NR2E3 ag-1 | DAX1 inh-1 | DAX1 inh-2 | NR2E3 ag-2 | SMARCA2 activ
C[C@@H]1OC(C2CCCCC2)N(C)[C@H]2C[C@H]3c4[nH]c5c(-c6ccc7c(c6)OCO7)cccc5c4CCN3C[C@@H]12 (stereo partly drawn) | . | . | - | . | . | -
Cc1ccc(C(C)C)c(OCC(=O)NNC(=O)CC2OC(=O)c3ccccc32)c1 (stereo not drawn) | - | - | - | 4.2 | - | -
COC(=O)[C@]12C[C@H](CC(=O)NCc3ccccc3)C(=O)N(Cc3ccco3)C1=C[C@H](C(C)(C)C)O[C@@H]2C | . | . | - | . | . | -
CC1(C)CC(/C=C/c2ccccc2)=Nc2ccccc2N1 | - | - | - | 6.0 | - | -
CC(C)C[C@@H](CN1CCCC1CN1C(=S)NC[C@@H]1Cc1ccc(O)cc1)N1C[C@H](Cc2ccccc2)N(CC2CCCCCC2)C1=S (stereo partly drawn) | . | - | - | - | . | -
COc1cc(C(NC(=O)C(F)(F)F)C2CCCC=C2c2ccccc2)cc(OC)c1OC (stereo not drawn) | . | . | - | . | . | -
Cc1ccccc1CN1C(=O)c2ccccc2C1c1nnnn1-c1ccc2c(c1)OCCO2 (stereo not drawn) | . | - | - | . | . | 7.9
COc1ccc2cc(CCNC(=O)c3cccs3)c(=O)[nH]c2c1 | - | - | 4.0 | - | - | -
O=C(Cc1ccc(Cl)cc1)Nc1ccccn1 | - | - | - | - | - | -
CCOC(=O)c1ccc(-n2c(CN3CCN(CC)CC3)nc3ccc([N+](=O)[O-])cc3c2=O)cc1 | - | - | - | - | - | 7.9
Cc1ccccc1CN1CCCCC(NC(=O)c2ccc(COc3ccccc3)cc2)C1=O (stereo not drawn) | . | . | - | . | . | -
O=C(NCCc1c[nH]c2ccccc12)OCc1cn(Cc2cccc(Cl)c2)nn1 | . | . | - | . | . | -
CCN(CC)c1ccc(NC(=S)NCC2CCCO2)cc1 (stereo not drawn) | - | - | 4.4 | - | - | -
COc1ccc(-c2cc(C(=O)N/N=C/C(C)=C\c3ccco3)[nH]n2)cc1 | . | . | - | . | . | -
Cc1ccc(S(=O)(=O)N(C)C)cc1NC(=O)c1cc(C(C)(C)C)nn1Cc1ccccc1 | - | - | - | - | - | -
Cc1ccc(NC(=O)CCS(=O)(=O)c2ccc3nc(C)sc3c2)cc1 | - | - | - | - | - | -
Cc1ccc(Cc2c(-c3ccc(C)cc3)nc3ccc(Cl)cn23)cc1 | . | - | 3.8 | - | . | -
Cc1ccc(NC(=O)C2CC(=O)N(Cc3ccccc3)C2)nc1 (stereo not drawn) | - | - | - | - | - | -
COC(=O)[C@@]12CCCCC3=C1N(CCC3)C(=O)[C@H]2CC(=O)N1CCCCC1 | . | . | - | . | . | -
S=C(NCCc1ccccc1)Nc1ccc(N2CCCCC2)cc1 | - | - | - | - | - | -
O=C(Nc1ccc(N2CCCC2)c(Cl)c1)c1cccs1 | - | - | 4.0 | - | - | -
COCCCN1C(=O)[C@H](CC(=O)NCC23CC4CC(CC(C4)C2)C3)[C@]2(C(=O)OC)CCCCC=C12 | . | . | - | . | . | -
S=c1[nH]nc(-c2ccc(Cl)cc2Cl)n1Cc1ccccc1 | - | - | - | - | - | -
O=C(CSc1cccc2cccnc12)OCC(=O)c1ccc(Br)cc1 | - | - | - | - | - | -
Cc1ccccc1N(CC(=O)NC1CCCCC1)C(=O)CCCC(=O)Nc1ccccn1 | - | - | - | 5.0 | - | -
SMILES | JMJD2C inh | NR2E3 ag-1 | DAX1 inh-1 | DAX1 inh-2 | NR2E3 ag-2 | SMARCA2 activ
c1ccn(-c2ccc(-c3noc(CCc4ccncc4)n3)cc2)c1 | . | . | - | . | . | -
CCOC(=O)C1=C(C)Nc2nc3ccccc3n2C1c1ccccc1 (stereo not drawn) | - | - | - | 5.4 | - | -
N#C/C(=C\c1ccc2c(c1)OCO2)C(=O)NCc1ccco1 | - | - | - | - | - | -
Cc1cc(NC(=O)Cn2cc([N+](=O)[O-])cn2)no1 | - | - | - | 4.7 | - | -
CC1CCN(C(=O)Cn2nnc(-c3cccs3)n2)CC1 | - | - | 3.6 | 6.0 | - | -
Cc1ccc(C)c(NC(=O)c2cc3ccccn3n2)c1 | - | - | 3.6 | - | - | -
CCCCc1ccc(NC(=O)C2CCCC2)cc1 | - | - | - | - | - | 7.8
C/C(=N\NC(=O)c1cccc(F)c1)c1cccc(NC(=O)c2ccc(F)cc2)c1 | - | - | - | - | - | -
O=C(CSc1cccc2cccnc12)OCC(=O)c1ccccc1 | - | - | - | 4.5 | - | -
CC(=O)Cn1ncc(Br)c(Br)c1=O | - | - | - | 6.6 | . | -
O=C(CCC(=O)c1cccs1)NCCc1ccc(F)cc1 | - | - | 3.8 | - | - | -
